High-throughput results deposited in PubChem BioAssay by The Scripps Research Institute Molecular Screening Center.
Rin1 Abl inh = inhibitors of human Rin1-Abl protein interaction; P00519+Q13671; TR-FRET Rin1/Abl binding, biochemical; inhibition, % at 7.35 µM; 360,000 tested, 0.4% active; in the data active = inhibition above about 5%, passing the limit was not always enough
ASAP1 GAP inh = ASAP1 ArfGAP inhibition. 360,000 tested, 0.19% active. AID 624377. ASAP1-stimulated ARF1 GTP hydrolysis, GDP FP detection. inhibition, % at 16.5 µM. Q9ULH1; in the data active = inhibition above about 25%
ARFGAP1 inhibitor = inhibits rat ARF GTPase activating protein 1; inhibition, % at 16.5 µM; Q62848; 360,000 tested, 0.26% active; Arfgap1-stimulated ARF1 GTP hydrolysis, GDP FP detection;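 active = inhibition above a per-plate limit, mean inhibition of low control wells plus 3 SD, cut at about 25% in these data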
Target sequence (Q62848 1-136 limits assumed): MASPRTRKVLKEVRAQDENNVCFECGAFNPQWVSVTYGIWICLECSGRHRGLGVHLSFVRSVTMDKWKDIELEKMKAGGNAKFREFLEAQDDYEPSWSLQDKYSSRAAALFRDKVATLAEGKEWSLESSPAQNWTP
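Material: rat Arfgap1 GAP domain (His6, aa 1-136), purified enzyme. Also added: human ARF1(Δ1-17)-GTP substrate. Compound dosing: 16.5 µM single point, 1.26% DMSO. Timing: enzyme reaction 120 min at 25 °C after 20 min preincubation. Signal: GDP detection by fluorescence polarization. Read-out basis: percent inhibition of GAP-stimulated GDP formation, scaled between DMSO and no-Arfgap1 medians.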
GalR3 antagonist = human GalR3 antagonism; inhibition, % at 3 µM; HEK293 GalR3-CNG cAMP membrane potential fluorescence; galR3 body fused to GalR1 C-terminus; 360,000 tested, 0.44% active; O60755;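 active = inhibition above the screen-wide average plus 3 SD, cut at about 13% in these data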;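 note: forskolin and galanin both at EC90 stimulate the cells; cAMP rise reported by CNG channel membrane potential dye signal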
Target sequence (O60755 1-299 limits assumed): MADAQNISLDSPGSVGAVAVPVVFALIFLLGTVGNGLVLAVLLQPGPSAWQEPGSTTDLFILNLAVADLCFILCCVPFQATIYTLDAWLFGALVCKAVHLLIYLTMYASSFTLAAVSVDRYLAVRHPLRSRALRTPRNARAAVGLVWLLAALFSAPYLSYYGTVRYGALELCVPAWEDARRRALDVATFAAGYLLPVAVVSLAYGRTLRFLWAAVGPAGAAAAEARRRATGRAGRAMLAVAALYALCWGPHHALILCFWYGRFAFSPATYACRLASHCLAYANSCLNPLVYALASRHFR
Rin1 Abl conf = Rin1-Abl interaction inhibition confirmation. TR-FRET Rin1-Abl binding, purified proteins. 1,300 tested, 49% active. inhibition, % at 7.35 µM. shares compounds with Rin1 Abl inh
GFP quench-1 = quenches GFP fluorescence, counter-screen for Rin1-Abl inhibitors | inhibitors/quenchers counterscreen | inhibition, % at 6.75 µM | 1,300 tested, 8.5% active | shares compounds with Rin1 Abl inh;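 note: ABL1-eGFP fusion protein alone without its partner RIN1-SBP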
GFP quench DR = GFP fluorescence interference dose response; shares compounds with Rin1 Abl inh; GFP fluorescence interference/quenching counterscreen; IC50, µM; 230 tested, under 10 active; AID 602182; call rule not given here;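 note: ABL1-eGFP fusion protein alone without its RIN1 binding partner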
GFP quench-2 = quenches GFP fluorescence in Rin1-Abl counterscreen; shares compounds with Rin1 Abl inh; GFP fluorescence quenching counterscreen, biochemical; IC50, µM; 25 tested, under 10 active; call rule not given here
Of the large screens only hits and unclear results are named; the others gave an inactive call (follow-up assays come after a bar, where shown). Sampled rows, rich in hits. Any-hit rate of the full collection: about 1.2%. Cut-off read from the data, not from the text of the source, unless noted: active = inhibition above about 6.5%; inactive = the rest.

O=c1oc2ccccc2n1CCCCCn1c(=O)oc2ccccc21	Rin1 Abl inh 4.8 | Rin1 Abl conf inactive | GFP quench-1 inactive
O=C(O)CCCCCCCCCCC1CCC(O)C1O (stereo not given)	none
CCC(C(=O)Nc1c(C)cccc1C)n1c(-c2ccc(=O)[nH]c2)nc2ccccc21 (stereo not given)	none (no result: Rin1 Abl inh)
Cc1ccccc1OCC(=O)NCCNC(=O)c1ccccn1	Rin1 Abl inh 14.8 | Rin1 Abl conf inactive | GFP quench-1 inactive
O=C(Nc1ccccc1)C1CCCN(S(=O)(=O)c2ccc(-n3cnnn3)cc2)C1 (stereo not given)	none
COc1cccc(C2c3c(-c4cc(Cl)c(C)cc4O)n[nH]c3C(=O)N2Cc2cccnc2)c1 (stereo not given)	none
CC(=O)N1c2ccc(S(=O)(=O)N3CCC(C(=O)NCCc4ccc(Cl)cc4)CC3)cc2CC1C (stereo not given)	Rin1 Abl inh 9.8 | Rin1 Abl conf inactive | GFP quench-1 inactive
CC(=O)Oc1ccc2c(=O)c(Oc3ccccc3)coc2c1OC(C)=O	Rin1 Abl inh 5.5 | Rin1 Abl conf inactive | GFP quench-1 inactive
COc1cccc(CSc2nnc(CSc3nc4nc(C)cc(C)n4n3)s2)c1	Rin1 Abl inh 27.9 | Rin1 Abl conf 39.2 | GFP quench-1 inactive | GFP quench DR inactive | GFP quench-2 inactive
COc1ccccc1CCn1cnc(-c2ccc(F)cc2F)c1CC(C)C	none (no result: Rin1 Abl inh)
Cc1nc(NS(=O)(=O)c2ccccc2C)c2c3c(sc2n1)CCC3	none (no result: Rin1 Abl inh)
O=C(/C=C/c1cccnc1)c1cccc(O)c1	Rin1 Abl inh 8.6 | Rin1 Abl conf 10.2 | GFP quench-1 inactive
Cc1nc(C)c(C(=O)NCc2ccc(Cl)cc2)o1	none (no result: ASAP1 GAP inh, ARFGAP1 inhibitor, GalR3 antagonist)
CCN(CC)C(=O)CSc1nc(Cc2ccccc2)nc2ccccc12	Rin1 Abl inh 24.3 | Rin1 Abl conf 21.4 | GFP quench-1 inactive | GFP quench DR inactive
O=C(NCc1ccccc1)[C@@H]1CCCN1C(=O)[C@H]1CCCN1C(=O)c1ccc(F)cc1F	none (no result: Rin1 Abl inh)
Cc1cc(=O)n2nc(N3CCCC(C(=O)N4CCOCC4)C3)sc2n1 (stereo not given)	none
C[C@@H]1ON(C)[C@H]2C[C@H]3c4[nH]c5cccc(-c6ccccc6F)c5c4CCN3C(=O)[C@@H]12	none (no result: Rin1 Abl inh)
O=C(C(=O)N1CCN(S(=O)(=O)c2ccc(Cl)cc2)CC1)c1cccc(C(F)(F)F)c1	none (no result: Rin1 Abl inh)
COc1ccc(-c2ccc(SCC(=O)Nc3cccc(C(C)=O)c3)nn2)cc1OC	none
CCOC(=O)c1c(C)n(C(=O)c2ccco2)c(=O)n1C(=O)c1ccco1	Rin1 Abl inh 36 | Rin1 Abl conf 35 | GFP quench-1 inactive | GFP quench DR inactive
O=C(CSC1=NNC(c2ccccn2)S1)Nc1ccccc1 (stereo not given)	Rin1 Abl inh 6.5 | Rin1 Abl conf inactive | GFP quench-1 inactive
Fc1cccc(Cl)c1CNCCCSc1ncccn1	Rin1 Abl inh 6.9 | Rin1 Abl conf inactive | GFP quench-1 inactive
c1ccc2c(c1)c1cccc3ccc4cccc2c4c31	Rin1 Abl inh 8.2 | Rin1 Abl conf inactive | GFP quench-1 inactive
O=C(Cc1ccc(NC(=O)C2CCN(C(=O)C3CCC3)CC2)cc1)Nc1ccc(C(=O)N2CCOCC2)cc1	Rin1 Abl inh 22.7 | Rin1 Abl conf 20.7 | GFP quench-1 inactive | GFP quench DR inactive
Cc1ccc(Cl)cc1S(=O)(=O)N1CCC(C(=O)NC2CCN(Cc3ccccc3)CC2)CC1	Rin1 Abl inh 15.5 | Rin1 Abl conf inactive | GFP quench-1 inactive
COC(=O)C1=C(C)N(Cc2ccccc2C(F)(F)F)C(=NCc2ccccc2C(F)(F)F)NC1c1ccc(Cl)cc1 (stereo not given)	none (no result: Rin1 Abl inh)
COC(=O)c1cc2c(c3c4ccccc4n(S(C)(=O)=O)c13)C(=O)N(Cc1ccccc1)C2	none (no result: Rin1 Abl inh)
Cn1c(CCC(=O)Nc2ccc(N3CCOCC3)cc2)nc(=O)c2ccccc21	Rin1 Abl inh 9.6 | Rin1 Abl conf inactive | GFP quench-1 inactive
CC1=C(O)C(=O)C(C2=C(O)C(=O)C(C)=C(O)C2=O)=C(O)C1=O	Rin1 Abl inh 46 | Rin1 Abl conf 37 | GFP quench-1 28
Cc1cccc(C(=O)Nc2ccc(O)cc2C(=O)O)c1	none
Cc1ccc(NC(=O)CN(C)C(=O)CSc2nc3ccccc3c(=O)n2CCO)cc1	Rin1 Abl inh 11 | Rin1 Abl conf 9.0 | GFP quench-1 inactive
Cc1cc(SCc2ccccc2)nc(=O)[nH]1	none
COc1ccc(CCNC(=O)c2c(N)no[n+]2[O-])cc1OC	Rin1 Abl inh 6.6 | Rin1 Abl conf inactive | GFP quench-1 inactive
Cc1ccc(NC(=O)CN2C(=O)C3C4C=CC(C4)C3C2=O)cc1 (stereo not given)	Rin1 Abl inh 6.3 | Rin1 Abl conf inactive | GFP quench-1 inactive
CC1(C)CC(=O)C2=C(C1)Oc1ncn(CCCn3ccnc3)c(=N)c1C2c1ccccc1 (stereo not given)	none
COCCCNc1nc2ccccc2nc1NS(=O)(=O)c1cccs1	Rin1 Abl inh 14.3 | Rin1 Abl conf inactive | GFP quench-1 inactive
Cc1ccc2cc(NC(=O)CC(CC(=O)O)c3ccccc3)ccc2n1 (stereo not given)	Rin1 Abl inh 8.6 | Rin1 Abl conf inactive | GFP quench-1 inactive
Nc1ccc2ccc(O)cc2c1	none
CCOC(=O)N1CCN(C(=O)Nc2ccc(NC(=O)N3CCN(C(=O)OCC)CC3)cc2)CC1	Rin1 Abl inh 33.3 | Rin1 Abl conf 38.4 | GFP quench-1 inactive | GFP quench DR inactive | GFP quench-2 inactive
CCCCC1O[C@@H](C)[C@@H]2CN3CCc4c([nH]c5ccccc45)[C@@H]3C[C@@H]2N1C (stereo not given in full)	none (no result: Rin1 Abl inh)
O=[N+]([O-])c1ccc(Sc2nc3ccccc3[nH]2)c(Cl)c1	none (no result: Rin1 Abl inh)
COc1ccc(/C=N/N2C(=O)CN(C(=O)c3ccccc3)C2c2ccc(OC)cc2)cc1 (stereo not given)	Rin1 Abl inh 5.8 | Rin1 Abl conf inactive | GFP quench-1 inactive
CC(=O)Nc1cc2c(nc1C)nc(C)n2Cc1ccc(Br)cc1	Rin1 Abl inh 17.9 | Rin1 Abl conf 21.7 | GFP quench-1 inactive | GFP quench DR inactive
CCOC(=O)[C@@H]1CSCCS(=O)(=O)N1C(=O)[C@H](CC(C)C)NC(=O)OC(C)(C)C	none (no result: Rin1 Abl inh)
C[C@@H]1ON(C)[C@H]2C[C@H]3c4[nH]c5cccc(-c6ccc7c(c6)OCO7)c5c4CCN3C(=O)[C@@H]12	none (no result: Rin1 Abl inh)
C[C@H](CO)N1C[C@H](C)[C@@H](CN(C)C(=O)Nc2ccccc2)Oc2ccc(NC(=O)Nc3ccccc3)cc2C1=O	none
CC12CCC(=O)N1C(C(=O)N1CCN(S(=O)(=O)c3ccccc3F)CC1)CS2 (stereo not given)	none
